8 molecules from ChEMBL document CHEMBL1153041, “Design, synthesis and biological evaluation of 2H-benzo[b][1,4] oxazine derivatives as hypoxia targeted compounds for cancer therapeutics” (Bioorg Med Chem Lett, 2009) can be followed below.

Calls of active or inactive are those of the source. The rule behind the calls is not given here.

Assay [1] relates to HepG2. As to the kind of experiment: Cytotoxicity against human HepG2 cells in normoxic condition after 48 hrs by MTT assay. In kind it is functional, cell-based. Put shortly: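 HepG2 cells (passage 2 from frozen stock) in RPMI 1640 with 10% FBS, dosed during log-phase growth with drug or vehicle (0.1% DMSO). Normoxic incubation at 37 °C, 5% CO2 for 48 h, then MTT read-out. Duplicate plates split from the same stock cells.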
For orientation: Formazan colour is commonly taken as a measure of viable cells.

Assay [2] has as its system HepG2. As to the kind of experiment: Cytotoxicity against human HepG2 cells in hypoxic condition after 48 hrs by MTT assay. Format: functional, cell-based. A digest of the protocol:
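HepG2 cells (passage 2, RPMI 1640 + 10% FBS) given drug or 0.1% DMSO vehicle in log phase. 22 h normoxia, then 2 h hypoxia (1% O2, 5% CO2, 94% N2, 37 °C) in a glove chamber checked by methylene blue indicator, then 24 h reoxygenation. MTT read at 48 h; parallel normoxic duplicate plate.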

For assay [3], the system named is HepG2. Kind of assay: Cytotoxicity against human HepG2 cells assessed as cell survival under normoxic condition at 10 uM […] by clonogenic assay relative to control. In kind it is functional. The following applies: read-out: Survival. Put shortly:
(§1)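 HepG2 in RPMI 1640 + 10% FBS, 3.5 × 10^3 cells/well, allowed 24 h growth at 37 °C. Vehicle (0.1% DMSO) or drug then applied, with 10 days incubation under normoxia (5% CO2, 37 °C). Fixed in 10% acetic acid, stained with crystal violet. Colonies >50 μm were counted visually in three random 1-mm × 1-mm grids, relative to controls; Mann–Whitney test.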

Assay [4] deals with HepG2. Kind of assay: Cytotoxicity against human HepG2 cells assessed as cell survival under normoxic condition at 50 uM after 24 hrs by clonogenic assay relative to control. Format: functional. To be noted: HepG2, 24 h, read-out: Survival. Put shortly: as §1
The subject of assay [5] is HepG2. Kind of assay: Cytotoxicity against human HepG2 cells assessed as cell survival under hypoxic condition at 10 uM after 24 hrs by clonogenic assay. In kind it is functional. To be noted: HepG2, 24 h, read-out: Survival. A digest of the protocol:
(§2)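 HepG2 in RPMI 1640 + 10% FBS, 3.5 × 10^3 cells/well, grown 24 h at 37 °C normoxic, then exposed to vehicle (0.1% DMSO) or drug. Hypoxia 1% O2/5% CO2/94% N2 at 37 °C for 5 h in glove chamber, then reoxygenated (5% CO2, 37 °C) for the rest of 10 days. Acetic acid fixation, crystal violet stain. Colonies >50 μm counted in three random 1-mm grids, expressed relative to controls; Mann–Whitney test.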

Assay [6] deals with HepG2. As to the kind of experiment: Cytotoxicity against human HepG2 cells assessed as assessed as cell survival under hypoxic condition at 50 uM after 24 hrs by clonogenic assay. The following applies: HepG2, 24 h, read-out: Survival. In kind it is functional. Put shortly:
as §2

Assay [7] has as its system HepG2. Kind of assay: Down regulation of hypoxia inducible HIF1alpha gene expression in human HepG2 cells at 20 uM by RT-PCR. In kind it is functional, cell-based. Put shortly: (§3)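 Total RNA extracted with TRIzol, then quantitative RT-PCR: 50 °C 2 min, 95 °C 10 min, 40 cycles of 95 °C 15 s / 60 °C 1 min, with melting curves. Ct normalized to GAPDH; treated-minus-control ΔCt converted by 2^ to relative expression.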

The test system of assay [8] is HepG2. As to the kind of experiment: Down regulation of hypoxia inducible P21 gene expression in human HepG2 cells at 20 uM by RT-PCR. Format: functional, cell-based. A digest of the protocol:
as §3

The subject of assay [9] is HepG2. Kind of assay: Down regulation of hypoxia inducible VEGF gene expression in human HepG2 cells at 20 uM by RT-PCR. Format: functional, cell-based. A digest of the protocol:
as §3

In assay [10] the test system is HepG2. As to the kind of experiment: Cytotoxicity against human HepG2 cells assessed as cell survival under normoxic condition at 25 uM after 24 hrs by clonogenic assay relative to control. In kind it is functional. The following applies: HepG2, 24 h, read-out: Survival. Put shortly:
as §1

Assay [11] has as its system HepG2. Kind of assay: Cytotoxicity against human HepG2 cells assessed as cell survival under normoxic condition assessed as cell survival at 100 uM after 24 hrs by clonogenic assay relative to control. In kind it is functional. To be noted: HepG2, 24 h, read-out: Survival. A digest of the protocol:
as §1

Assay [12] concerns HepG2. As to the kind of experiment: Cytotoxicity against human HepG2 cells assessed as cell survival under hypoxic condition at 25 uM after 24 hrs by clonogenic assay relative to control. Format: functional. To be noted: HepG2, 24 h, read-out: Survival. Put shortly: as §2
Assay [13] relates to HepG2. Kind of assay: Cytotoxicity against human HepG2 cells assessed as cell survival under hypoxic condition at 100 uM after 24 hrs by clonogenic assay relative to control. To be noted: HepG2, 24 h, read-out: Survival. Format: functional. Put shortly: as §2
The subject of assay [14] is HepG2. Kind of assay: Cytotoxicity against human HepG2 cells assessed as cell survival under hypoxic condition at 400 uM after 24 hrs by clonogenic assay relative to control. In kind it is functional, cell-based. The following applies: in the assay text read “normoxic” for “hypoxic”.
Where [15] appears, read: Homo sapiens, HepG2, 48 h, read-out: IC50.

As to `Cc1ccc2c(c1)N=C(c1ccc(F)cc1)CO2`, the IC50 entry in [1] (hepg2) and in [2] (hepg2) was “Not Active” in each case.
On to `O=[N+]([O-])c1ccc2c(c1)N=C(c1ccc(Cl)cc1)CO2`, for which the IC50 in assay [1] (setting [15]) worked out at 78 µM; in [2] (setting [15]), 20 µM. Further, the viability at 10 µM was 10% in [3] and -28% in [5]. Also, the viability at 50 µM in assay [4] is -11%; in [6], -83%.
On to `Cc1ccc2c(c1)N=C(c1ccc(Cl)cc1)CO2`, for which the IC50 in assay [2] (setting [15]) was found to be 87 µM. Also, the viability at 50 µM in [4] was 3%; in assay [6], -65%. The result in [7], in assay [8] and in [9] was Active. In addition, the viability at 25 µM is 5% in [10] and -31% in [12]. Also, the viability at 100 µM in [11] is 10%; in [13], -90%. Besides, in assay [14], the Activity result was “Not toxic”.
Take `Clc1ccc2c(c1)N=C(c1ccccc1)CO2`: the IC50 was determined as 78 µM in assay [1] (setting [15]) and 30 µM in [2] (setting [15]).
As to `Cc1ccc(C2=Nc3ccc(Cl)cc3OC2)cc1`, the values for the IC50 entry in assay [1] (hepg2) and in assay [2] (setting [15]) were “Not Active” and 10 µM, respectively.
For `c1ccc(C2=Nc3ccccc3OC2)cc1`, the IC50 in assay [1] (setting [15]) is 87 µM; in assay [2] (setting [15]), 10 µM. For the same molecule, in [5], the viability at 10 µM is -71%.
With `Clc1ccc(C2=Nc3ccc(Cl)cc3OC2)cc1`, the IC50 came out at 88 µM in assay [1] (setting [15]) and 28 µM in [2] (setting [15]).
In the case of `Cc1ccc(C2=Nc3cc(F)ccc3OC2)cc1`, the IC50 result is “Not Active” in [1] (hepg2) and 100 µM in assay [2] (setting [15]).

By IC50 is commonly meant the concentration needed to halve the response being measured.
